Measurements from paper PMC8416640 (Biochemistry and Biophysics Reports, 2021).

Key:
ccT2R201 = ccT2R201 (Cyprinus carpio, UniProt A0A2Z6FB59); type: cell-based, common carp (Cyprinus carpio); conditions: for response of ccT2R201 in screening of bitter compounds: single screening concentration per compound, vs control buffer
Procedure, shortened: (§1)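 Transient co-transfection of HEK293T cells with a pEAK10 vector carrying the carp receptor (cloned from lip cDNA or head genomic DNA) with an N-terminal sst tag (first 45 residues of rat somatostatin receptor 3), human Gα16gust44 and mt-apoclytin-II. Cells were exposed to each bitter test compound at one fixed screening concentration. Luminescence was read as area under the curve in RLU. More than three independent experiments were run in duplicate or triplicate, with paired t-tests.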

ccT2R200-1 = ccT2R200-1 (Cyprinus carpio, UniProt A0A2Z6FB23); type: cell-based, common carp (Cyprinus carpio); conditions: for response of ccT2R200-1 in screening of bitter compounds: single screening concentration per compound, vs control buffer
ccT2R200-1, sequence (A0A2Z6FB23 1-321): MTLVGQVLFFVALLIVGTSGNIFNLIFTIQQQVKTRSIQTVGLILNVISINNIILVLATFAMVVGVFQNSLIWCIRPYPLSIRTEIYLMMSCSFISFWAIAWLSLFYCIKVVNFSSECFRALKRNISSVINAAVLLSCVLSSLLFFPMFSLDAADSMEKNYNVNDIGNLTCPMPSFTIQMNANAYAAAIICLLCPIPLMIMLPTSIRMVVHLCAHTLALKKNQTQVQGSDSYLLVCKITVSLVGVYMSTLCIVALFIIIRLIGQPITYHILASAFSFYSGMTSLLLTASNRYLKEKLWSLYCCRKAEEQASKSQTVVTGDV

ccT2R200-2 = ccT2R200-2 (Cyprinus carpio, UniProt A0A2Z6FB19); type: cell-based, common carp (Cyprinus carpio); conditions: for response of ccT2R200-2 in screening of bitter compounds: single screening concentration per compound, vs control buffer
ccT2R200-2, sequence (A0A2Z6FB19 1-321): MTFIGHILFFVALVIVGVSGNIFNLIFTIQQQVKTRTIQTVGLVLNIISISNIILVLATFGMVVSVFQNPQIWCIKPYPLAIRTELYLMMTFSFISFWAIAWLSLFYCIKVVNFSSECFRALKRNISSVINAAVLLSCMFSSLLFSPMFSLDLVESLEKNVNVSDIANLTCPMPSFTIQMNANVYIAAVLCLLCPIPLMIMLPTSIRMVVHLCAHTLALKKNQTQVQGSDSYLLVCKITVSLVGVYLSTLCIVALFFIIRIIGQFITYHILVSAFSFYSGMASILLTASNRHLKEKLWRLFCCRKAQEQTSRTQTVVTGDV

ccT2R202-2 = type: cell-based, common carp (Cyprinus carpio); conditions: single screening concentration per compound, vs control buffer
Procedure, shortened: as §1

ccT2R203-1 = type: cell-based, common carp (Cyprinus carpio); conditions: for response of ccT2R203-1 in screening of bitter compounds: single screening concentration per compound, vs control buffer
drT2R3a = conditions: approximate, one range for four receptors; cited from earlier work
drT2R1 = conditions: drT2R1, approximate, one range for four receptors; cited from earlier work
mfT2R1 = conditions: mfT2R1, approximate, one range for four receptors; cited from earlier work
lcT2R01 = conditions: lcT2R01, approximate, one range for four receptors; cited from earlier work
drT2R4 = conditions: zebrafish receptor; cited from earlier work
ccT2R202-1 = type: cell-based, common carp (Cyprinus carpio); conditions: single screening concentration per compound, vs control buffer
Procedure, shortened: as §1

ccT2R201, sequence (A0A2Z6FB59 1-327): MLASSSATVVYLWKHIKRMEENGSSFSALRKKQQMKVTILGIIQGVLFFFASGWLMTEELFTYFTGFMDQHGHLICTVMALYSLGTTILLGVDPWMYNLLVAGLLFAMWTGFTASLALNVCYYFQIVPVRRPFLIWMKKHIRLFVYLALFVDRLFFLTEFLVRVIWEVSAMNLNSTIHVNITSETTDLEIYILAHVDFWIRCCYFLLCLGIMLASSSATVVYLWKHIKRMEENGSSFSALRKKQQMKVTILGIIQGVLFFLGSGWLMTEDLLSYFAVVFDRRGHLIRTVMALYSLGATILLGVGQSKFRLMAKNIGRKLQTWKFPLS

Molecule	response of ccT2R201 in screening of bitter compounds (ccT2R201)	response of ccT2R200-1 in screening of bitter compounds (ccT2R200-1)	response of ccT2R203-1 in screening of bitter compounds (ccT2R203-1)	other results
O=C(N[C@H](CO)[C@H](O)c1ccc([N+](=O)[O-])cc1)C(Cl)Cl [chloramphenicol]	weakly responded			
C=C1CC[C@@H]2[C@](C)(CO)[C@H](O)CC[C@@]2(C)[C@@H]1C/C=C1/C(=O)OC[C@H]1O [andrographolide]		strongly activated	weakly responded	EC50 (ccT2R200-1): 182 ± 7 µM; EC50 (ccT2R200-2): 335 ± 38 µM; response of ccT2R200-2 in screening of bitter compounds (ccT2R200-2): strongly activated; response of ccT2R202-2 in screening of bitter compounds (ccT2R202-2): weakly activated
CCCc1cc(=O)[nH]c(=S)[nH]1 [PROP]	strongly activated	weakly responded	strongly activated	response of ccT2R200-2 in screening of bitter compounds (ccT2R200-2): strongly activated
CC[N+](CC)(CC(=O)Nc1c(C)cccc1C)Cc1ccccc1 [denatonium benzoate]	weakly responded			EC50 (ccT2R201): 44 ± 5 µM; EC50 (drT2R3a): 300 to 3000 µM; EC50 (drT2R1): 300 to 3000 µM; EC50 (mfT2R1): 300 to 3000 µM; EC50 (lcT2R01): 300 to 3000 µM
CNC(N)=S [methylthiourea]			weakly responded	
O=C(O)c1cc(=O)c2c(OCC(O)COc3cccc4oc(C(=O)O)cc(=O)c34)cccc2o1 [cromolyne]		weakly responded		
COc1cc2c(c(OC)c1OC)-c1ccc(OC)c(=O)cc1[C@@H](NC(C)=O)CC2 [colchicine]	weakly responded			
amarogentin	strongly activated	strongly activated		
CC(C)[C@]12CC(=O)[C@H](C)[C@H]1C2 [α-thujon]		weakly responded		
OCc1ccccc1O[C@@H]1O[C@H](CO)[C@@H](O)[C@H](O)[C@H]1O [D-(−)-salicin]	weakly responded			
CN(C)C=S [dimethyl-thioformamide]		weakly responded	weakly responded	
CC1=C[C@H]2[C@H]3[C@H](C(C)=C4[C@H]5OC(=O)[C@@H](C)[C@@H]5CC[C@](C)(O)[C@@H]43)[C@@]13[C@@H]2[C@@](C)(O)CC[C@H]1[C@H](C)C(=O)O[C@@H]13 [absinthin]		weakly responded	weakly responded	response of ccT2R200-2 in screening of bitter compounds (ccT2R200-2): weakly responded
C=C(C)[C@@H]1[C@H]2OC(=O)[C@@H]1[C@]1(O)C[C@H]3O[C@]34C(=O)O[C@H]2[C@]14C [picrotoxinin]		strongly activated	strongly activated	EC50 (ccT2R200-1): 510 ± 26 µM; response of ccT2R200-2 in screening of bitter compounds (ccT2R200-2): strongly activated; EC50 (ccT2R203-1; ccT2R203-1, dose-response with seven concentrations, HEK293T, luminescence AUC): 425 ± 99 µM; response of drT2R4 (drT2R4): does not respond
O=C1C[C@@H]2OCC=C3CN4CC[C@]56c7ccccc7N1[C@H]5[C@H]2[C@H]3C[C@H]46 [strychinine]		weakly responded		response of ccT2R202-1 in screening of bitter compounds (ccT2R202-1): weakly activated
